High-throughput results from PubChem BioAssay.
KCNQ1 block: blocks the human KCNQ1 potassium channel | P51787 | CHO-K1 KCNQ1, FluxOR thallium flux fluorescence; hits give high values | B-score at 10 µM | 310,000 compounds, 1.3% hits;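 active = compounds whose thallium flux B-score, printed positive for inhibition, exceeds three library SD while starting fluorescence stays within three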;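 also: channel opened by potassium depolarization with thallium stimulus after 20 min compound exposure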
KCNK3 inh: human KCNK3 channel inhibition, primary screen | O14649 | CHO-KCNK3 thallium flux, FluxOR fluorescence; hits give low values | B-score at 10 µM | 340,000 compounds, 0.84% hits | AID 602410;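 active = B-score under library mean minus 4 SD, starting fluorescence ratio at most library mean plus 5 SD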;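 also: more negative B-score means stronger inhibition of thallium flux through KCNK3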
Target sequence (O14649 whole entry, looked up): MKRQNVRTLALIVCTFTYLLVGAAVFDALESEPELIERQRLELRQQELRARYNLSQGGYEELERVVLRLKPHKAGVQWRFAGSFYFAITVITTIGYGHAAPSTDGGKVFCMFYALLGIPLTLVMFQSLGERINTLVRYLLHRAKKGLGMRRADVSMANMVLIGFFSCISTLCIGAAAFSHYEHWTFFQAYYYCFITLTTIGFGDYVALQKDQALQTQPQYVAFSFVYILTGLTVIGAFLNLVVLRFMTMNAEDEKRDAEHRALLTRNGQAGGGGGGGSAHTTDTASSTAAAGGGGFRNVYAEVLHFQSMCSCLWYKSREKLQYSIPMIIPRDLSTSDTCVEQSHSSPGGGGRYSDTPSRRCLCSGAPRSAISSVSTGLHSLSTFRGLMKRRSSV
hERG protect: hERG (human) protection from proarrhythmic block. Q12809. AID 1511. activation (rescue from dofetilide block), less the hit threshold, % at 10 µM. 310,000 compounds, 0.51% hits. CHO-hERG, FluxOR thallium flux, dofetilide IC70 present;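 active = activation above the mean of controls blocked by dofetilide plus 5 SD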;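 also: thallium influx through hERG after potassium depolarization seen as dye fluorescence rise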
KCNK9 inh: human KCNK9 channel inhibition; B-score at 10 µM; HEK293 KCNK9, FluxOR thallium flux fluorescence; hits give low values; Q9NPC2; 310,000 compounds, 1.2% hits;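 active = ratio B-score over 3 SD below the library mean, with starting fluorescence within 5 SD of its mean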;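 also: negative B-score means less thallium flux so channel inhibition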
Target sequence (Q9NPC2 whole entry, looked up): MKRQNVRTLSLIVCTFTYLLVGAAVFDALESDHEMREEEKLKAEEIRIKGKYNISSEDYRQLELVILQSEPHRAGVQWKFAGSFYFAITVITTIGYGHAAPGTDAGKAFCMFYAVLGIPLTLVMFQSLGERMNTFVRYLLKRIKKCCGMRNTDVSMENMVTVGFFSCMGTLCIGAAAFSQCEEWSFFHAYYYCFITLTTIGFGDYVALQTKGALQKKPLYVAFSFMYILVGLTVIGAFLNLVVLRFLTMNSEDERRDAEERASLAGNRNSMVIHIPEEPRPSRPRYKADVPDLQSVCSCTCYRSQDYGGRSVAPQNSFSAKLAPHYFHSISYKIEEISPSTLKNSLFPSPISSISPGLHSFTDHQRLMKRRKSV
KCNQ1 pot: potentiators or activators of human KCNQ1 potassium channel | P51787 | CHO-K1 KCNQ1, thallium flux FluxOR fluorescence; hits give high values | B-score at 10 µM | 310,000 compounds, 0.35% hits | AID 2648;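 active = fluorescence ratio B-score, a plate-corrected score, at least three library SD, with initial intensity B-score within 5 SD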
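Material: CHO-K1 cells stably expressing KCNQ1. Medium: assay buffer for compound exposure, DMSO matched across wells. Reagent: K+/Tl+ depolarizing stimulus. Compound dosing: single-concentration screen. Times: 37 °C overnight plating, 90-min dark dye load, 20-min compound pretreatment. Technique: FluxOR Tl+ flux fluorescence.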
KCC2 mod: modulates chloride dependent transport by human KCC2; B-score of Tl+ flux slope (higher = more flux/activation; lower = inhibition) at 10 µM; 190,000 compounds, 2.2% hits; Q9H2X9; KCC2 cells, thallium flux FluoZin-2 fluorescence; AID 1456;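 active = thallium flux slope and its plate-corrected score both differing from the plate sample mean at a set confidence after two filtering rounds, in either direction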;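 also: slope of fluorescence scaled to starting intensity during 10 to 20 s after thallium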
KCC2 secondary: confirmation of human KCC2 transport modulators. shares compounds with KCC2 mod. HEK293-KCC2, thallium flux, FluoZin2 fluorescence; hits give high values. normalised thallium flux (F/F0 slope) at 10 µM. 3,700 compounds, 15% hits. AID 1713;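 active = thallium flux slope above the same plate's solvent-only control mean plus 3 SD; inconclusive = the two replicate wells disagree; inactive = no significant difference from solvent-only control wells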
KCC2 bumet counter: thallium flux persisting under bumetanide in KCC2 cells, counter-screen secondary assay; normalized thallium flux at 10 µM; shares compounds with KCC2 mod; 3,700 compounds, 49% hits; HEK293-KCC2 + bumetanide/ouabain, thallium flux FluoZin2; hits give high values;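 active = thallium entry rate above the same plate's blocked-transporter control wells by more than 3 SD; inconclusive = the two repeat wells disagree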;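 also: raw slope of fluorescence over initial fluorescence between 10 and 20 s after thallium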
KCC2 sec2: KCC2 (human) modulation, second secondary assay; shares compounds with KCC2 mod; HEK293-KCC2, thallium flux FluoZin2 fluorescence; actives lie on both sides; F/F0 rise rate, 10–20 s post-thallium; normalized thallium flux at 10 µM; 3,700 compounds, 23% hits; AID 1715;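 active = thallium flux slope more than 3 SD above or below the plate's solvent-only control mean, mostly below; inconclusive = the two repeat wells disagreed; inactive = no significant shift from solvent-only controls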;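 also: raw slope with 0.1% DMSO as baseline and bumetanide as block control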
HEK293 Tl flux: acts in parental HEK cells, KCC2 counter-screen; shares compounds with KCC2 mod; thallium flux rate (normalised fluorescence) at 10 µM; HEK293 parental cells, thallium flux FluoZin2, ouabain; baseline-ratio fluorescence slope, 10–20 s after thallium; 3,700 compounds, 46% hits;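 active = thallium flux rate significantly above the same plate's solvent-only control wells, beyond their mean plus 3 SD; inconclusive = the two replicate wells gave conflicting results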
KCC2 retest ouab: confirmation of human KCC2 modulators with ouabain; shares compounds with KCC2 mod; AID 1717; raw Tl+ flux slope (below DMSO = inhibition, above = activation) at 10 µM; HEK293-KCC2, thallium flux FluoZin2 fluorescence; bidirectional: low = inhibitor, high = activator; 3,700 compounds, 48% hits;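 active = thallium flux slope beyond 3 SD from same-plate DMSO control mean in most replicates, usually higher, sometimes lower; inconclusive = repeat tests gave conflicting results; inactive = no significant difference from controls in most replicates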;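 also: slope of initial-normalized fluorescence between seconds 10 and 20 after thallium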
HEK counter2: acts in parental HEK cells, second KCC2 counter-screen; shares compounds with KCC2 mod; HEK293 parental, thallium flux FluoZin-2 fluorescence slope; thallium flux slope at 10 µM; 3,700 compounds, 33% hits;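 active = thallium flux slope above the same plate's solvent-control mean plus 3 SD in both duplicate wells; inconclusive = duplicate wells that disagreed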;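 also: run without ouabain in cells lacking the KCC2 cotransporter; slope of fluorescence scaled to its starting value between 10 and 20 s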
* = called active by the depositor; i = inactive; ? = inconclusive; nt = no result shown. This is a sample that favours compounds with a hit; in the whole collection about 4.1% have one here.

SMILES	KCNQ1 block	KCNK3 inh	hERG protect	KCNK9 inh	KCNQ1 pot	KCC2 mod	KCC2 secondary	KCC2 bumet counter	KCC2 sec2	HEK293 Tl flux	KCC2 retest ouab	HEK counter2
O=C(Nc1cccc(-n2cccn2)c1)C1CCCN(Cc2ccccc2F)C1 (stereo not drawn)	i	i	-9.6	i	i	nt	nt	nt	nt	nt	nt	nt
NC(=S)Nc1nc2ccccc2s1	i	i	-3.5	i	8*	102*	0.0411*	0.0869*	0.0508*	0.0573*	0.0563*	0.0607*
CCOc1ccc2nc(N3C(=O)/C(=C/c4ccc(Cl)cc4)NC3=S)sc2c1	i	i	-2.5	i	26*	18.8*	0.00725	0.0455*	0.0493*	0.0628*	0.0483*	0.0466*
CCCCN(CC)C(=O)Cn1ncc2c3ccccc3n(CCC)c2c1=O	i	i	-6.8	i	i	nt	nt	nt	nt	nt	nt	nt
O=C(OCC(=O)N1CCN(c2ccccc2)CC1)c1ncc(Cl)c(Cl)c1Cl	i	i	-15.2	i	i	nt	nt	nt	nt	nt	nt	nt
COc1ccc(-c2nc3n(n2)C(c2ccncc2)C(C(N)=O)=C(C)N3)cc1 (stereo not drawn)	i	i	-13.2	i	i	11.3*	0.00805	0.00696	0.0323	0.00798	0.022	0.0107
O=C(NCC1CCCO1)C(c1cccs1)N(C(=O)c1ccc(-c2ccccc2)[nH]1)C1CCCC1 (stereo not drawn)	i	i	-13.1	i	i	-5.68*	0.0104	0.00641	?	0.00676	0.0152*	0.0105
COCCn1nnnc1C(CC(C)C)N1CCN(C(=O)c2ccco2)CC1 (stereo not drawn)	i	i	-2.5	i	i	7.5*	0.00643	0.00459	0.0319	0.00851	0.0193	0.0099
Fc1ccc(-c2n[nH]c(=S)c3ccccc23)cc1	i	i	-14.3	i	i	13.8*	0.0108	0.0211*	0.0335	0.0162*	?	0.0131*
COC(=O)Cc1nnc(SCC(=O)Nc2ccccc2)c2ccccc12	i	i	-7.8	i	i	nt	nt	nt	nt	nt	nt	nt
Cc1ccccc1Nc1nnc(SCc2cc(=O)n3ccsc3n2)s1	i	i	-11.7	i	i	-4.92*	0.00717	0.00638	0.0277	0.00704	?	0.00992
CCC(CCNC(=O)c1ccccc1)(CCNC(=O)c1ccccc1)[N+](=O)[O-]	nt	i	nt	nt	nt	nt	nt	nt	nt	nt	nt	nt
C/C(=N\NC(=O)c1cc(-c2cccs2)nc2ccccc12)c1ccccn1	i	i	-14.5	i	i	16.8*	0.0149*	0.0436*	0.036	0.0604*	0.0446*	?
COc1ccc2nc(N3C(=O)CNC3=S)sc2c1	i	i	-6.4	i	i	3.58	nt	nt	nt	nt	nt	nt
O=C(c1ccccc1Cc1ccccc1)N1CCN(S(=O)(=O)c2ccccc2Br)CC1	i	i	-11.2	i	i	nt	nt	nt	nt	nt	nt	nt
S=c1[nH]cnc2scc(-c3ccc(Br)cc3)c12	i	i	14.5*	i	23*	48.1*	0.0548*	0.144*	?	?	0.0936*	0.0268*
CC(C)(C)N(Cc1ccccc1)C(=O)CSc1nnc(CNc2ccc(F)cc2)o1	i	i	-13.7	i	i	-5.32*	0.00616	0.00603	0.0295	0.00716	0.0129*	0.0118
COc1ccc(NC2c3ccccc3C(=O)N2Cc2ccco2)cc1OC (stereo not drawn)	i	i	-11.0	i	i	-0.0998	nt	nt	nt	nt	nt	nt
O=C(NCCC(=O)N1CCN(C(=O)c2ccco2)CC1)c1ccc(Br)cc1	i	i	-15.8	i	i	nt	nt	nt	nt	nt	nt	nt
CCOC(=O)CNC(=S)N(Cc1cccs1)C1CCCC1	i	i	-7.6	i	i	-0.138	nt	nt	nt	nt	nt	nt
O=C(CN1CCc2ccccc21)NCc1ccc2c(c1)OCO2	i	i	-4.5	i	i	0.206	nt	nt	nt	nt	nt	nt
CC(C)(C)NC(=O)C(c1ccncc1)N(Cc1ccco1)C(=O)c1ccc(-c2ccccc2)[nH]1 (stereo not drawn)	i	i	3.6	i	i	-4.99*	0.00575	0.00516	0.0239*	0.00761	?	0.0109
O=C(c1ccc(Cl)cc1)N1N=CCC1(O)c1ccc(Cl)cc1 (stereo not drawn)	i	i	-14.0	i	i	nt	nt	nt	nt	nt	nt	nt
Cc1ccc(C)c(N2CCN(C(=O)CCCn3c(=S)[nH]c4cc5c(cc4c3=O)OCO5)CC2)c1	i	i	-11.6	i	i	3.38*	0.0058	0.0158*	0.0305	0.0101*	?	0.0118
O=C(OC(C(=O)NC1CCCC1)c1ccncc1)C1=Cc2ccccc2OC1 (stereo not drawn)	i	i	-7.5	i	i	-4.33*	0.00783	0.00702	0.0302	0.00632	0.0161*	0.01
O=C(NC1CCCCC1)c1sc(=S)n2c1[nH]c(=O)c1ccccc12	i	i	-10.8	i	i	8.7*	0.00812	0.0333*	0.0407*	0.0255*	0.0348*	0.0274*
O=C(NC(=S)Nc1ccccc1N1CCCC1)c1cccc(F)c1	i	i	2.8	i	i	39.4*	0.00615	0.0619*	0.0429*	0.0275*	0.046*	0.0277*
C=CCOc1c(Br)cc(/C=N/Nc2ccc(C(=O)O)cc2)cc1OCC	i	i	-12.5	i	i	-5.72*	0.00589	0.00575*	0.0279	0.00794	0.0167	0.0103
O=C1CCC(C(=O)Nc2ccccc2N2CCCC2)=NN1	i	i	-19.1	i	i	nt	nt	nt	nt	nt	nt	nt
Cc1cc2cc(C(c3nnnn3Cc3ccccc3)N3CCc4ccccc43)c(=O)[nH]c2cc1C (stereo not drawn)	i	i	-11.3	i	i	nt	0.0126	0.00422	0.0271	0.00724	0.0138*	0.0101
